A selection: hits, their analogues and other compounds. The true share with any hit is near 3.7%.
proCasp3 act: procaspase-3 (human) activation; P42574; recombinant procaspase-3 D3A, Ac-DEVD-pNA absorbance 405 nm; activation, % at 8.5 µM; 330,000 tested, 0.11% active;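 active means activation above the mean of all tested compounds plus 3 SD, cut at about 21% in these data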;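 further: 0% = DMSO alone and 100% = DMSO wells spiked with extra 5 µM PC-3 D3A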
Target sequence (P42574 whole entry D9A/D28A/D175A): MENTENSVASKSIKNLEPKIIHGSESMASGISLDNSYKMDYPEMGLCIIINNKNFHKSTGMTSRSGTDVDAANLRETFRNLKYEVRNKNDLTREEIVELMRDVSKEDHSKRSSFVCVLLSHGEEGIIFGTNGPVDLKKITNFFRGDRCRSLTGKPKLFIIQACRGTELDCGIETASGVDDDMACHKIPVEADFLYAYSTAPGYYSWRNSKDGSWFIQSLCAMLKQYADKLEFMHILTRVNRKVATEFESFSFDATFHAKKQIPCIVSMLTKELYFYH
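Technique: 405 nm absorbance of p-nitroaniline, reads at 0 and 120 min; Test system: Procaspase-3 D3A mutant; Incubation: 1 h enzyme-compound preincubation, then 2 h substrate reaction, 25 °C; Repeats: singlicate, each compound tested once; Benchmarks: low control DMSO wells, high control DMSO plus 5 µM PC-3 D3A.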
MPTP inh: inhibitors of mitochondrial permeability transition pore. isolated mouse mitochondria, Ca2+ swelling absorbance, 30 min. inhibition, % at 10 µM. 360,000 tested, 1.4% active;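 active means inhibition of 50% or more, scaled per plate between neutral and stimulator controls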;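 further: 0% = DMSO wells given calcium and 100% = 1 mM EGTA wells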
NR3A LBD binder: modulators (binders) of human NR3A ligand-binding domain. Tm shift relative to glycine control, % at 25 µM. 340,000 tested, 2.5% active. AID 1259313. NR3A LBD differential scanning fluorimetry, Tm shift; 0% = protein alone, 100% = glycine-bound protein;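 active means melting temperature shift of at least 10% of the positive control shift, at one fixed dose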
aDG glyco up: increases alpha dystroglycan glycosylation; activation, % at 10 µM; 360,000 tested, 0.22% active; Pro5-aDG cells, alpha-DG glycosylation AlphaScreen (IIH6); 0% Pro5, 100% B10-LARGE cell signal; AID 624168;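 active means activation of at least 8% versus controls, or a plate z-score of at least 8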;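 further: Pro5 are CHO cells carrying HIG-tagged alpha-DG that lacks glycosylation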
proCasp7 act: counter-screen: procaspase-7 (human) activation. recombinant procaspase-7, Ac-DEVD-pNA absorbance 405 nm; D23A/D198A/D206A triple mutant, cannot self-cleave; scale: DMSO 0, 5 µM enzyme 100. activation, % at 8.5 µM. 330,000 tested, 0.093% active. P55210;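 active means percent activation above the screen-wide mean plus 3 SD, cut at about 25% in these data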
Target sequence (P55210 whole entry D23A/D198A/D206A): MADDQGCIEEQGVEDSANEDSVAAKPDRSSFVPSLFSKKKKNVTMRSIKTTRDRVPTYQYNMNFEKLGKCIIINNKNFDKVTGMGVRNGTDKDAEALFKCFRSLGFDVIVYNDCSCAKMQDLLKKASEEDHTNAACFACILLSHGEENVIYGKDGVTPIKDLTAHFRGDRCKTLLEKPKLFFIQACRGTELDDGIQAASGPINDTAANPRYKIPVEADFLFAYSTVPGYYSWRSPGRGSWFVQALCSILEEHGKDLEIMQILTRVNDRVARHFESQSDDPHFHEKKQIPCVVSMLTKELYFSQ
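Assay system: Uncleavable procaspase-7 mutant enzyme / Input: 2 µM procaspase-7 mutant as dispensed / Dosing: single nominal 8.5 µM compound dose, 0.8% DMSO final / Timing: 1 h enzyme–compound preincubation and 2 h substrate reaction, both 25 °C / Detection: p-Nitroaniline absorbance at 405 nm, read at 0 and 120 min / Replication: singlicate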
Starred values were filed as active, the others as inactive; / = no result given.

SMILES	proCasp3 act	MPTP inh	NR3A LBD binder	aDG glyco up	proCasp7 act
COc1ccccc1Nc1nc(-c2cccc([N+](=O)[O-])c2)cs1	-4.5	2.2	32.5*	-0.2	0.5
CN(C)c1ccc(C=Cc2nccc3ccccc23)cc1	/	-0.2	/	0.1	/
Cc1cccc(C(=O)OC(C)C(=O)Nc2ccc(S(=O)(=O)N3CCCC3)cc2)c1O (configuration not stated)	9.0	0.4	5.1	0.1	-0.2
CC(C)Oc1ccc(C(=O)NC2(C(F)(F)F)NC(=O)N(CCCc3ccccc3)C2=O)cc1 (configuration not stated)	6.0	5.9	14.4*	0.6	-0.9
CC(=O)Nc1ccc(-c2csc(Nc3ccccn3)n2)cc1	13.2	0.3	29.9*	-0.1	0.6
COc1ccc(/C=N/NC(=O)c2cc(-c3ccc4c(c3)OCO4)n[nH]2)cc1OC	5.0	-2.9	25.3*	-0.2	2.3
Cc1ccc(-c2nn(-c3ccccc3)cc2/C=N/NS(=O)(=O)c2ccccc2)cc1	0.7	8.4	23.7*	0.0	-5.2
Cc1onc(-c2ccccc2)c1C(=O)N/N=C/c1ccco1	2.9	5.4	-1.5	0.0	4.3
Clc1cc2c(c(CSc3nc4ccccc4n4cccc34)c1)OCOC2	-4.3	-1.2	0.8	0.0	11.9
C/C(=N/NS(=O)(=O)c1cc(C)ccc1C)c1c[nH]c2ccccc12	2.0	3.5	29.0*	0.5	-3.4
CCOc1cc(C=NN=C2c3ccccc3-c3ccccc32)ccc1O	/	3.7	1.7	-0.2	/
COc1ccc(Cl)cc1NC(=O)COC(=O)CCc1cc(OC)c(OC)c(OC)c1	2.4	1.9	-0.6	0.0	0.4
NC(c1ccccc1)c1csc(Nc2cc(Oc3ccccc3)ncn2)n1 (configuration not stated)	/	1.9	/	0.8	/
COc1ccc(C(C)C)cc1S(=O)(=O)N1CCC(C(=O)NCC2CCCO2)CC1 (configuration not stated)	-7.1	0.2	11.1*	0.1	-6.4
CCCN1C(=O)/C(=C/c2ccco2)SC1=Nc1ccc(OC)cc1	-6.7	-1.8	20.9*	-0.2	13.5
CCCC(=O)Nc1nc(C)c(-c2csc(Nc3ccccc3C)n2)s1	-10.0	-1.1	-8.0	0.0	-12.6
Cn1cnc2c1c(=O)[nH]c(=O)n2Cc1ccccc1	1.0	0.8	10.3*	0.1	0.5
Cc1cc2ncc(S(=O)(=O)C(C)(C)C)c(N)n2n1	-0.1	0.2	0.1	-0.4	1.2
COCCn1ccc2c(OCC(=O)Nc3cc(OC)ccc3OC)cccc2c1=O	-1.3	1.0	-1.0	-0.4	1.3
CCN(CC)C(=O)c1ccc2sc([C@@H]3O[C@H](CO)[C@H](O)[C@H](O)[C@H]3O)nc2c1	/	0.0	/	-0.1	/
Cc1ccccc1OCC(=O)OCC(=O)c1ccc(OCc2ccccc2)cc1	6.5	-1.2	25.0*	0.1	6.8
C=CCN1C(=O)C(=Cc2ccc3c(c2)CCC3)SC1=S	/	1.7	/	-0.2	/
NS(=O)(=O)c1ccc(CCNc2nc3c(-c4cccc(F)c4)nnn3c3ccccc23)cc1	-2.1	1.5	14.7*	-0.3	-2.1
Cc1cccc(Nc2nc(-c3ccc(O)c(O)c3)cs2)n1	1.4	3.7	38.9*	-0.4	-13.3
Oc1ccc(Cl)cc1C1=NNC(c2ccc(Cl)cc2)C1 (configuration not stated)	-6.5	7.1	11.5*	-0.2	-21.3
SMILES	proCasp3 act	MPTP inh	NR3A LBD binder	aDG glyco up	proCasp7 act
O=C(Nc1ccc2ccccc2c1)c1cccnc1	3.0	-1.2	-5.5	0.1	3.8
COc1cccc(-c2cnc3c(NC=O)cc(-c4ccccc4Oc4ccccc4)cn23)c1	/	-0.9	/	0.0	/
Cc1ccc(S(=O)(=O)N2CCN(C(=O)C(O)c3ccccc3)CC2)cc1 (configuration not stated)	/	0.4	/	6.0	/
O=C(Nc1ccc(S(=O)(=O)N2CCCC2)cc1)c1ccc([N+](=O)[O-])cc1	9.0	-1.5	26.6*	-0.1	-0.5
Nn1c(SCC(=O)Nc2ccc3c(c2)OCO3)nnc1-c1ccc(Cl)cc1	8.1	0.3	17.9*	-0.1	4.0
COc1cc(/C=N/NS(=O)(=O)c2ccc(C)cc2)ccc1OCc1cccc(C(=O)O)c1	6.9	0.0	-0.4	-0.4	-16.1
Cc1cccc(/C=N/NC(=O)c2cc(-c3cccnc3)nc3ccccc23)c1	-0.2	-2.6	0.8	-0.3	6.5
COc1ccc(CNCc2ccco2)cc1OCc1ccccc1	6.5	0.5	/	0.4	1.7
Cc1ccc(N2CCN(C(C(=O)Nc3c(C)cccc3C)c3cccc(F)c3)CC2)cc1 (configuration not stated)	/	3.4	/	-0.2	/
CCCCCCc1ccc(-c2ncc(N)cn2)cc1	3.8	6.6	10.7*	0.1	-4.0
C=CCNCCCCOc1cccc(Br)c1	3.4	-0.7	27.9*	0.5	-2.9
CCOC(=O)c1nc2c(=O)n(C)c(=O)n(C)c2n(C)c1=O	-3.4	-1.8	-0.1	-0.1	1.6
CC(=O)Nc1ccc2cc3ccc(NC(C)=O)cc3nc2c1	-2.4	0.3	10.3*	-0.1	-5.9
O=C(CN1C(=O)c2ccccc2C1=O)OCC(=O)N1CCCCC1	11.0	0.1	-1.0	0.0	5.8
COc1cc(NC(=O)CN2CCN(c3ccccc3F)CC2)c(C)cc1[N+](=O)[O-]	-0.6	4.0	14.8*	0.0	4.6
COC(=O)C(CC(=O)c1ccc(Cl)cc1)c1ccc(C)cc1 (configuration not stated)	6.1	-0.5	15.0*	0.3	11.7
CN1C(=O)Cc2cc(S(=O)(=O)N3CCN(c4cccc(C(F)(F)F)c4)CC3)ccc21	-2.9	1.0	24.3*	0.1	7.3
CC(=O)c1ccc(NC(=S)N(C)C2CCN(C)CC2)cc1	-8.8	-12.7	19.6*	0.0	-4.8
COc1ccc(C2=Nc3ccccc3NC(=O)C2N(Cc2ccccc2)C(=O)C2=NNC(=O)CC2)cc1 (configuration not stated)	/	2.8	/	0.1	/
Cc1nn(-c2ccccc2)c(C)c1/C=N/NC(=O)CSc1nnc(SCc2ccccc2Cl)s1	3.3	3.3	11.1*	0.3	-4.9
COc1ccc(CCCNC(=O)C2Cc3c(-c4ccccc4)ccnc3O2)cc1 (configuration not stated)	/	-1.7	/	-0.4	/
CCOC(=O)C1=C[C@@H](C(C)(C)C)N(S(=O)(=O)c2ccc(C)cc2)[C@H]1c1ccc(OC)cc1	/	0.4	/	0.0	/
COc1ccc(-c2noc(N(C)CC(=O)Nc3cccc(C(F)(F)F)c3)n2)cc1	0.6	4.3	10.1*	0.0	8.2
O=C(CSc1nc2ncc(Br)cc2[nH]1)c1ccc([N+](=O)[O-])cc1	-6.7	35.7	-1.8	0.1	0.5
Cc1cccc(C(=O)Nc2ccc(C(=O)/C=C/c3ccncc3)cc2)c1	1.4	4.0	15.6*	-0.2	-3.4
